Results taken from publication PMC4448975 (Pharmacology Research & Perspectives, 2015).

Assays:
human ADA2 = biological target: T1, human ADA2 (Homo sapiens, UniProt Q9NZK5); assay: Deamination of substrates in ADA2-expressing HEK293 cells; type: biochemical; settings: compared with Mock cells; substance = substrate
T1 sequence (Q9NZK5 30-511): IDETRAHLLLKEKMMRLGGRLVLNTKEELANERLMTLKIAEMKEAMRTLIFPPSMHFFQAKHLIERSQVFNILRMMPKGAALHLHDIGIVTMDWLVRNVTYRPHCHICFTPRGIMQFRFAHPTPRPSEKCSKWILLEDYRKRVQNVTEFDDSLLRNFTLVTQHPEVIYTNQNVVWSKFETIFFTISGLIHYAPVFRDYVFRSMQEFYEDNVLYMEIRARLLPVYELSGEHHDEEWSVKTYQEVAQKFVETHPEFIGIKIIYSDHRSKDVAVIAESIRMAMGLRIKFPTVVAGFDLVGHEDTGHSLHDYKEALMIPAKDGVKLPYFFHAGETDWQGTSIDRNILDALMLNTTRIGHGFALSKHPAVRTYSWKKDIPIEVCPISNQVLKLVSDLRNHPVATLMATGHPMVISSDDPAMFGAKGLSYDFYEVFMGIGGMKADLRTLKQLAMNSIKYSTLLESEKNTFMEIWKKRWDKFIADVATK

Jurkat cells = assay: Cell viability; type: cell-based, human; settings: 24 h, MTT
How it was run: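 Jurkat cells kept in RPMI-1640 with 10% FBS, penicillin–streptomycin, NaHCO3 and glutamine at 37°C, 5% CO2. Cells were seeded at 1 × 10^4 per well. […] Viability was read by MTT kit. Mean ± SD of three independent determinations; ANOVA with Dunnett's test.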

[1] = biological target: T2, ADA1 in Jurkat cell homogenates (Homo sapiens, UniProt P00813); assay: Inhibition of cordycepin deamination in Jurkat cell homogenates; type: biochemical; settings: substrate 100 μmol/L, inhibitor 50 μmol/L
T2 sequence (P00813 1-363): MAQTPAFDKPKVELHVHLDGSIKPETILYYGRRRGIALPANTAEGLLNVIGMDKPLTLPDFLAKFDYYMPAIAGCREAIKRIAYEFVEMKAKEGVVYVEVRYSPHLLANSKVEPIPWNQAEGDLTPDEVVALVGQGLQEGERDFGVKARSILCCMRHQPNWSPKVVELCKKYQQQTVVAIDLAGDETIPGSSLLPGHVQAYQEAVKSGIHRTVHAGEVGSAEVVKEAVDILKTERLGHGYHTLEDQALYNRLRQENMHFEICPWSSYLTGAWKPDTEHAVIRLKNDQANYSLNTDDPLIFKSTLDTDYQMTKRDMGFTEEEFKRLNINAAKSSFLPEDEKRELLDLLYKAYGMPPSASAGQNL

[2] = biological target: T3, ADA in mouse erythrocytes (Mus musculus, UniProt P03958); assay: Inhibition of ADA-catalyzed deamination in mouse erythrocytes; type: biochemical; settings: for inhibition at 100 µM: read-out: inhibition of the enzyme activity (deamination of cordycepin)
T3 sequence (P03958 1-352): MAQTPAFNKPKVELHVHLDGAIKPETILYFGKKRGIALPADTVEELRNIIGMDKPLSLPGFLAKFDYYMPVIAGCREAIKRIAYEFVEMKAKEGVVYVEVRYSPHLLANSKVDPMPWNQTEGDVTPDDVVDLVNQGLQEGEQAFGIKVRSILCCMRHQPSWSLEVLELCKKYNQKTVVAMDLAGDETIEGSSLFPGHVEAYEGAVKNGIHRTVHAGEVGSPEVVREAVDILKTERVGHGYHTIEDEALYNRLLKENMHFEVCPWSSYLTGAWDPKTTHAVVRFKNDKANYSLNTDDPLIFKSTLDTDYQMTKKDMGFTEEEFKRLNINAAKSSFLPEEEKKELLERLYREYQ

[3] = biological target: T4, ADA in human erythrocytes (Homo sapiens, UniProt P00813); assay: Inhibition of ADA-catalyzed deamination of cordycepin in human erythrocytes; type: biochemical
T4 sequence (P00813 1-363): T2 sequence (P00813 1-363)
How it was run: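 Human erythrocytes were incubated with cordycepin in 400 mmol/L sodium acetate buffer, pH 5.8, at 37°C after a 3 min preincubation. Inhibitors were present and cordycepin concentrations were varied. Reactions were stopped with acetonitrile and centrifuged. 3′-Deoxyinosine was quantified by reversed-phase HPLC (6% acetonitrile, 1.0 mL/min, 260 nm). Inhibition type and Ki were derived from Dixon plots.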

Nc1ncnc2c1ncn2[C@H]1C[C@H](O)[C@@H](CO)O1 [2′-deoxyadenosine]
deamination activity toward the substrate in ADA2-expressing HEK293 cells (human ADA2): comparable to those in Mock cells

Nc1ncnc2c1ncn2[C@@H]1O[C@H](CO)C[C@H]1O [Cordycepin, 3′-deoxyadenosine]
cell viability of the Jurkat cells (Jurkat cells; cordycepin alone): concentration-dependently decreased the cell viability

C[C@@H]1O[C@@H](O[C@H]2[C@H](Oc3cc(O)c4c(c3)O[C@H](c3ccc(O)cc3)CC4=O)O[C@H](CO)[C@@H](O)[C@@H]2O)[C@H](O)[C@H](O)[C@H]1O [Naringin, naringin]
inhibition of deamination of cordycepin in Jurkat cell homogenates [1]: moderately | Ki ([2]; mouse erythrocytes, substrate 2′-deoxyadenosine, Dixon plot): 197 µM | Ki ([2]; mouse erythrocytes, substrate adenosine, Dixon plot): 371 ± 10.1 µM | Ki ([2]; mouse erythrocytes, substrate cordycepin, Dixon plot): 58.8 ± 0.7 µM | inhibition of cordycepin deamination in the erythrocytes (in words) ([2]; erythrocytes, 100 μmol/L cordycepin, 100 μmol/L inhibitor, 37°C (Fig.4)): moderately inhibited | inhibition pattern against the cordycepin deamination ([2]; mouse erythrocytes, Dixon plot): competitive | inhibition at 100 µM [2]: 20% | Ki [3]: 168 ± 22.4 µM | inhibition pattern against the cordycepin deamination ([3]; human erythrocytes, Dixon plot): competitively

OC[C@H]1O[C@@H](n2cnc3c2NC=NC[C@H]3O)C[C@@H]1O [Pentostatin]
effect on the cytotoxic effect of cordycepin (Jurkat cells; Jurkat cells cotreated with cordycepin and 50 μmol/L inhibitor): stronger cytotoxicity

Nc1ncnc2c1ncn2[C@@H]1O[C@H](CO)[C@@H](O)[C@H]1O [adenosine]
deamination activity toward the substrate in ADA2-expressing HEK293 cells (human ADA2): comparable to those in Mock cells

O=c1c(O)c(-c2ccc(O)cc2)oc2cc(O)cc(O)c12 [kaempferol]
inhibition at 100 µM [2]: 0 to 10%

O=c1c(O)c(-c2cc(O)c(O)c(O)c2)oc2cc(O)cc(O)c12 [myricetin]
inhibition at 100 µM [2]: 0 to 10%

O=C1C[C@@H](c2ccc(O)cc2)Oc2cc(O)cc(O)c21 [naringenin]
inhibition at 100 µM [2]: 0 to 10%

O=c1c(O)c(-c2ccc(O)c(O)c2)oc2cc(O)cc(O)c12 [quercetin]
inhibition at 100 µM [2]: 0 to 10%
